Values after ≈ are worked out from the molar mass of the structure shown.
Legend:
Pseudomonas aeruginosa [1] = experiment: Antimicrobial activity against Pseudomonas aeruginosa ATCC 27853 at 480.6 uM by disc-diffusion method; format: functional; settings: read-out: IZ
Summary of the method: (§1)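 Kirby–Bauer disc diffusion: 5 mm paper discs soaked in compound solution in DMSO (100 or 200 µg/mL; reference drugs 200 µg/mL) and laid on inoculated Mueller-Hinton agar (bacteria) or Sabouraud agar (C. albicans, Aspergillus). DMSO discs were the control. Plates ran 24 h at 35 °C. Inhibition zone diameter was scored 0–10 mm R, 11–16 mm I, 17–25 mm S; triplicate.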

Proteus vulgaris [2] = experiment: Antimicrobial activity against Proteus vulgaris at 480.6 uM by disc-diffusion method; format: functional; settings: read-out: IZ; summary of the method: as §1
Klebsiella pneumoniae [3] = experiment: Antimicrobial activity against Klebsiella pneumoniae at 480.6 uM by disc-diffusion method; format: functional; settings: read-out: IZ; summary of the method: as §1
Klebsiella aerogenes [4] = experiment: Antimicrobial activity against Enterobacter aerogenes at 480.6 uM by disc-diffusion method; format: functional; settings: read-out: IZ; summary of the method: as §1
Staphylococcus aureus [5] = experiment: Antimicrobial activity against Staphylococcus aureus ATCC 25923 at 480.6 uM by disc-diffusion method; format: functional; settings: read-out: IZ; summary of the method: as §1
[6] = test system: Staphylococcus epidermidis; experiment: Antimicrobial activity against Staphylococcus epidermidis at 480.6 uM by disc-diffusion method; format: functional; settings: read-out: IZ; summary of the method: as §1
Streptococcus pyogenes [7] = experiment: Antimicrobial activity against Streptococcus pyogenes at 480.6 uM by disc-diffusion method; format: functional; settings: read-out: IZ; summary of the method: as §1
Streptococcus agalactiae [8] = experiment: Antimicrobial activity against Streptococcus agalactiae at 480.6 uM by disc-diffusion method; format: functional; settings: read-out: IZ; summary of the method: as §1
Aspergillus sp. [9] = experiment: Antimicrobial activity against Aspergillus sp. at 480.6 uM by disc-diffusion method; format: functional; settings: read-out: IZ; summary of the method: as §1
Candida albicans [10] = experiment: Antimicrobial activity against Candida albicans ATCC 10231 after 24 hrs by microdilution assay; format: functional; settings: ATCC 10231, 24 h
Escherichia coli [11] = experiment: Antimicrobial activity against Escherichia coli ATCC 25922 at 480.6 uM by disc-diffusion method; format: functional; settings: read-out: IZ; summary of the method: as §1
Candida albicans [12] = experiment: microbe, parasite or virus in culture; settings: ATCC 10231, read-out: IZ
Pseudomonas aeruginosa [13] = experiment: Antimicrobial activity against Pseudomonas aeruginosa ATCC 27853 at 572.4 uM by disc-diffusion method; format: functional; settings: read-out: IZ; summary of the method: as §1
Proteus vulgaris [14] = experiment: Antimicrobial activity against Proteus vulgaris at 572.4 uM by disc-diffusion method; format: functional; settings: read-out: IZ; summary of the method: as §1
Klebsiella pneumoniae [15] = experiment: Antimicrobial activity against Klebsiella pneumoniae at 572.4 uM by disc-diffusion method; format: functional; settings: read-out: IZ; summary of the method: as §1
Klebsiella aerogenes [16] = experiment: Antimicrobial activity against Enterobacter aerogenes at 572.4 uM by disc-diffusion method; format: functional; settings: read-out: IZ; summary of the method: as §1
Staphylococcus aureus [17] = experiment: Antimicrobial activity against Staphylococcus aureus ATCC 25923 at 572.4 uM by disc-diffusion method; format: functional; settings: read-out: IZ
Summary of the method: (§2)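 Kirby–Bauer disc diffusion on Mueller-Hinton medium. Sterile 5 mm paper discs are impregnated with agent dissolved in DMSO and placed on inoculated agar. DMSO discs serve as solvent control. Plates are incubated 24 h at 35 °C. Inhibition zone diameter is scored as 0–10 mm resistant, 11–16 mm intermediate, or 17–25 mm susceptible. Each assay is run three times.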

[18] = test system: Staphylococcus epidermidis; experiment: Antimicrobial activity against Staphylococcus epidermidis at 572.4 uM by disc-diffusion method; format: functional; settings: read-out: IZ; summary of the method: as §1
Streptococcus pyogenes [19] = experiment: Antimicrobial activity against Streptococcus pyogenes at 572.4 uM by disc-diffusion method; format: functional; settings: read-out: IZ; summary of the method: as §2
Streptococcus agalactiae [20] = experiment: Antimicrobial activity against Streptococcus agalactiae at 572.4 uM by disc-diffusion method; format: functional; settings: read-out: IZ; summary of the method: as §2
Candida albicans [21] = experiment: Antimicrobial activity against Candida albicans ATCC 10231 at 572.4 uM by disc-diffusion method; format: functional; settings: read-out: IZ; summary of the method: as §1
Aspergillus sp. [22] = experiment: Antimicrobial activity against Aspergillus sp. at 572.4 uM by disc-diffusion method; format: functional; settings: read-out: IZ; summary of the method: as §1
Staphylococcus aureus [23] = experiment: Antimicrobial activity against Staphylococcus aureus ATCC 25923 after 24 hrs by microdilution assay; format: functional; settings: ATCC 25923, 24 h
Pseudomonas aeruginosa [24] = experiment: Antimicrobial activity against Pseudomonas aeruginosa ATCC 27853 after 24 hrs by microdilution assay; format: functional; settings: ATCC 27853, 24 h
Escherichia coli [25] = experiment: microbe, parasite or virus in culture; settings: ATCC 25922, read-out: IZ

Clc1ccc(COC(Cn2ccnc2)c2ccc(Cl)cc2Cl)c(Cl)c1 (stereo not given) [MICONAZOLE]
zone of inhibition at 480.6 µM (Pseudomonas aeruginosa [1]): 0 mm
zone of inhibition at 480.6 µM (Proteus vulgaris [2]): 0 mm
zone of inhibition at 480.6 µM (Klebsiella pneumoniae [3]): 0 mm
zone of inhibition at 480.6 µM (Klebsiella aerogenes [4]): 0 mm
zone of inhibition at 480.6 µM (Staphylococcus aureus [5]): 0 mm
zone of inhibition at 480.6 µM [6]: 0 mm
zone of inhibition at 480.6 µM (Streptococcus pyogenes [7]): 0 mm
zone of inhibition at 480.6 µM (Streptococcus agalactiae [8]): 0 mm
zone of inhibition at 480.6 µM (Aspergillus sp. [9]): 0 mm
MIC (Candida albicans [10]): 37.5 µM (≈ 15.6 µg/mL)
zone of inhibition at 480.6 µM (Escherichia coli [11]): 0 mm
zone of inhibition at 480.6 µM (Candida albicans [12]): 17 mm

CC1(C)S[C@@H]2[C@H](NC(=O)[C@H](N)c3ccccc3)C(=O)N2[C@H]1C(=O)O [AMPICILLIN]
zone of inhibition at 572.4 µM (Pseudomonas aeruginosa [13]): 11 mm
zone of inhibition at 572.4 µM (Proteus vulgaris [14]): 0 mm
zone of inhibition at 572.4 µM (Klebsiella pneumoniae [15]): 0 mm
zone of inhibition at 572.4 µM (Klebsiella aerogenes [16]): 0 mm
zone of inhibition at 572.4 µM (Staphylococcus aureus [17]): 17 mm
zone of inhibition at 572.4 µM [18]: 11 mm
zone of inhibition at 572.4 µM (Streptococcus pyogenes [19]): 17 mm
zone of inhibition at 572.4 µM (Streptococcus agalactiae [20]): 17 mm
zone of inhibition at 572.4 µM (Candida albicans [21]): 0 mm
zone of inhibition at 572.4 µM (Aspergillus sp. [22]): 0 mm
MIC (Staphylococcus aureus [23]): 35.8 µM (≈ 12.5 µg/mL)
MIC (Pseudomonas aeruginosa [24]): > 358 µM
zone of inhibition at 572.4 µM (Escherichia coli [25]): 17 mm
